# Experimental data collected from several papers.
# Organism: Staphylococcus aureus
# Effect on: microbial growth
Compound,test,test system,setting,MIC
O=C(Nc1ccc(F)cc1)c1ccccc1O,broth dilution,ATCC29213,,32 mg/L
CN[C@H](CC(C)C)C(=O)N[C@H]1C(=O)N[C@@H](CC(N)=O)C(=O)N[C@H]2C(=O)N[C@H]3C(=O)N[C@H](C(=O)N[C@H](C(=O)O)c4cc(O)cc(O)c4-c4cc3ccc4O)[C@H](O)c3ccc(c(Cl)c3)Oc3cc2cc(c3O[C@@H]2O[C@H](CO)[C@@H](O)[C@H](O)[C@H]2O[C@H]2C[C@](C)(N)[C@H](O)[C@H](C)O2)Oc2ccc(cc2Cl)[C@H]1O,broth dilution,6917,,1 mg/L
CC1(C)S[C@@H]2[C@H](NC(=O)[C@H](N)c3ccccc3)C(=O)N2[C@H]1C(=O)O,broth dilution,ATCCBAA44,,16 mg/L
O=C1NC(=S)S/C1=C\c1ccc(-c2ccc(N(c3ccccc3)c3ccccc3)cc2)c2ccccc12,broth dilution,ATCC43300,,1000 mg/L
Cc1cnc(-c2cnc(NCCNc3ccc(C#N)cn3)nc2-c2ccc(Cl)cc2Cl)[nH]1,,NCTC8325,,> 30 µM
CC(=O)NCN1N=C(C)C(=NNn2c(-c3ccccc3)nc3ccccc3c2=O)C1=O,broth dilution,,24 h,59.9 µM
O=C(O)c1cccc2ccccc12,,,,> 128 mg/L
CC(C)Oc1c(NC(=O)c2ccc(NC(=O)[C@H](CC(N)=O)NC(=O)c3ccc(NC(=O)c4ccc(S(C)(=O)=O)cc4)cc3)cc2)ccc(C(=O)Nc2ccc(C(=O)O)cc2)c1O,,ATCC29213,,> 64 mg/L
Cc1cnc(Nc2ccc(OCCN3CCCC3)cc2)nc1Nc1cccc(S(=O)(=O)NC(C)(C)C)c1,,NCTC8325,,> 30 µM
O=C(O)CN1C(=O)/C(=C/c2ccc(-c3ccc(N(c4ccccc4)c4ccccc4)cc3)c3ccccc23)SC1=S,broth dilution,ATCC6538,,1000 mg/L
Clc1ccc(-c2nc3ccccc3n2Cc2ccccc2)cc1,broth dilution,ATCC29213 MSSA,,64 mg/L
CC(C)Oc1c(NC(=O)c2ccc(NC(=O)[C@H](CC(N)=O)NC(=O)c3ccc(NC(=O)c4cc(=O)c(O)c[nH]4)cc3)cc2)ccc(C(=O)Nc2ccc(C(=O)O)cc2)c1O,,ATCC29213,,> 64 mg/L
COc1c(C)c(OC(C)=O)c(C)c(OC(C)=O)c1C(=O)/C=C/c1ccccc1,broth dilution,ATCC25923,,5000 mg/L
CCCS(=O)(=O)Nc1ccc(F)c(C(=O)c2c[nH]c3ncc(Cl)cc23)c1F,,NCTC8325,,> 30 µM
Cc1ccc2nc(-c3ccc(Cl)c(Cl)c3)[nH]c2c1,broth dilution,ATCC29213 MSSA,,16 mg/L
Cc1cc(C)c(NC(=O)Nc2ccc3c(c2)OC(F)(F)O3)c(C)c1,,NCTC8325,,> 100 µM
NC[C@H]1O[C@H](O[C@H]2[C@H](O)[C@@H](O[C@H]3O[C@H](CO)[C@@H](O)[C@H](N)[C@H]3O)[C@H](N)C[C@@H]2N)[C@H](N)C[C@@H]1O,,156,clinical isolate,12.5 µM
C#CCCC1(CCNC(=O)c2cc(Oc3ccc(NC(=O)Nc4ccc(Cl)c(C(F)(F)F)c4)cc3)ccn2)N=N1,,NCTC8325,24 h,10 µM
C=CCn1c(-c2ccc([N+](=O)[O-])cc2)nc2ccccc21,broth dilution,ATCC29213 MSSA,,32 mg/L
CC1(C)S[C@@H]2[C@H](NC(=O)[C@H](N)c3ccccc3)C(=O)N2[C@H]1C(=O)O,broth dilution,,,0.02 mg/L
C=CC(=O)Nc1cc2c(Nc3ccc(F)c(Cl)c3)ncnc2cc1OCCCN1CCOCC1,,NCTC8325,,> 30 µM
